Assay results of several laboratories.
Each line is one published result; the experiments were not run side by side.
Target: Dual specificity mitogen-activated protein kinase kinase 5 (MAP2K5, Homo sapiens, UniProt Q13163)
Sequence (Q13163 1-448, as in one of the studies): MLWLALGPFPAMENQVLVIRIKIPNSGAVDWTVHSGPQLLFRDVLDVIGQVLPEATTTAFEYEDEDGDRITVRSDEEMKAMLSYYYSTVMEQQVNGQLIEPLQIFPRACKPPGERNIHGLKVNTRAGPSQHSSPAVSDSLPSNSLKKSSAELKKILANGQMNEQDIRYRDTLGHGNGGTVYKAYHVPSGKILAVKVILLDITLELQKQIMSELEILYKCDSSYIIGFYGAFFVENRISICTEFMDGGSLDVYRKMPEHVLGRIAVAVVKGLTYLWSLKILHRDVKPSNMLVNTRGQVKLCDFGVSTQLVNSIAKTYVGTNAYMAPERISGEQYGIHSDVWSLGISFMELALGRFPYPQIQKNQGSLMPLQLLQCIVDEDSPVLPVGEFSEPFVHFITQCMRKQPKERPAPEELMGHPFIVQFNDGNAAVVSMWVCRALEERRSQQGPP

`FC(F)(F)Oc1cccc(-c2cnc3ccc(-c4ccncc4)nn23)c1` gave a remaining binding of 35% (cell-free assay, competition with immobilised ligand; 5 µM).
The remaining binding of `Cc1cnc(Nc2ccc(C(=O)N3CCC(N4CCCC4)CC3)cc2)nc1-c1cc2ccccc2s1` is reported as 0.4% (binding, competition with immobilised ligand; 1 µM).
With `CNC(=O)[C@@H]1CC[C@@H](n2c(-c3ccc4cnccc4c3)nc3ccc(C(=O)NCc4cccc(C(N)=O)c4)cc32)C1` the remaining binding was 53% (binding, competition with immobilised ligand; 1 µM).
`CCCCN(CCCC)C(=O)CN1C[C@H](c2cc(OC)c3c(c2)OCO3)[C@@H](C(=O)O)[C@@H]1CC(C)(C)CCC` gave a remaining binding of 100% (cell-free assay, competition with immobilised ligand; 1 µM).
The remaining binding of `CN(CCCC(F)(F)F)c1nccc(-c2cnn3ncccc23)n1` is reported as 100% (binding; 1 µM).
The remaining binding of `C=CC(=O)N1CCC(C(=O)NCC(=O)N2CCN(c3nc(-c4cnc(N)nc4C(F)F)nc(N4CCOCC4)n3)CC2)CC1` is reported as 77% (binding, competition with immobilised ligand; 1 µM).
The remaining binding of `COc1ccnn2ncc(-c3ccnc(N(C)C)n3)c12` is reported as 76% (binding; 1 µM).
With `COc1ccc2c(O[C@@H]3C[C@H]4C(=O)N[C@]5(C(=O)O)CC5/C=C\CCCCC[C@H](NC(=O)OC5CCCC5)C(=O)N4C3)cc(-c3csc(NC(=O)C(C)C)n3)nc2c1C` (stereo partly shown) the remaining binding was 71% (cell-free assay, competition with immobilised ligand; 1 µM).
`CN(C)c1nccc(-c2cnc3ncccn23)n1` gave a remaining binding of 48% (binding; 1 µM).
With `N#Cc1ccc(Nc2ccc3[nH]c(=O)[nH]c3c2)c(Cl)c1` the remaining binding was 100% (cell-free assay, competition with immobilised ligand; 1 µM).
The remaining binding of `N[C@H]1CCN(c2nccc(-c3cnn4ncccc34)n2)C1` is reported as 69% (binding; 1 µM).
The remaining binding of `CN1CCN(c2cnc3c(C4CCN(C(=O)c5ccc(OC(F)(F)F)cc5N)CC4)ncnc3c2)CC1` is reported as 86% (cell-free assay, competition with immobilised ligand; 1 µM).
For `O=C(NCC1CCOCC1)c1n[nH]cc1NC(=O)c1c(F)cccc1F`, the remaining binding was 68% (binding, competition with immobilised ligand; 1 µM).
With `O=C(O)c1cc(-c2ccc(C3CCNCC3)cc2)c2ccc(-c3ccc(C(F)(F)F)cc3)cc2c1` the remaining binding was 96% (cell-free assay, competition with immobilised ligand; 1 µM).
`O=C(c1ccc(Nc2nccc(-c3cc4ccccc4s3)n2)cc1)N1CCC(N2CCCC2)CC1` gave a remaining binding of 16% (binding, competition with immobilised ligand; 1 µM).
`C[C@H]1CCN(c2nccc(-c3cnn4ncccc34)n2)C1` gave a remaining binding of 81% (binding; 1 µM).
With `O=C(c1ccc(Nc2ncc(Cl)c(-c3ccc(Cl)s3)n2)cc1)N1CCC(N2CCCC2)CC1` the remaining binding was 0.85% (binding, competition with immobilised ligand; 1 µM).
The remaining binding of `CN(C(=O)c1ccccc1)c1cc(N(C)c2ccc3c(c2)CCc2ccc(C(=O)NCCN4CCOCC4)cc2C3=O)ccc1F` is reported as 100% (cell-free assay, competition with immobilised ligand; 1 µM).
With `CN(c1nccc(-c2cnn3ncccc23)n1)C1CC1` the remaining binding was 100% (binding; 1 µM).
With `CCN1CCN(Cc2ccc(C(=O)Nc3ccc(C)c(Oc4ccc5c(c4)CC(=O)N5)c3)cc2C(F)(F)F)CC1` the remaining binding was 100% (binding, competition with immobilised ligand; 1 µM).
The remaining binding of `O=C1NC(c2ccccn2)Sc2ccccc21` (stereo not shown) is reported as 87% (cell-free assay, competition with immobilised ligand; 1 µM).
For `COc1ncc2cc3ccccc3nc2c1C#N`, the remaining binding was 94% (cell-free assay, competition with immobilised ligand; 5 µM).
